Holding throughout (assay type): functional
Experiment [1] deals with Staphylococcus aureus. Put plainly: Antibacterial activity against Staphylococcus aureus at 100 ug after 24 hrs by agar disc-diffusion method. As to conditions: read-out: IZ. In a few lines: (§1)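 Agar disc diffusion on nutrient agar with bacterial strains from NCIM, Pune. Sterile 6 mm filter-paper discs were wetted with compound in DMSO and placed on plates already inoculated with each organism. Plates were incubated at 37 °C, and the diameter of the growth-inhibition zone was measured after 24 h.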

For experiment [2], the system named is Aspergillus niger. The experiment in a line: Antifungal activity against Aspergillus niger at 100 ug after 48 hrs by agar disc-diffusion method. As to conditions: read-out: IZ. In a few lines: (§2)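 Fungal strains from NCIM, Pune, were tested by disc diffusion on nutrient agar. Sterile 6 mm paper discs moistened with the compound solution in DMSO were placed on plates pre-inoculated with each fungus. Plates were incubated at 37 °C, and the inhibition-zone diameter was read after 48 h.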

Experiment [3] has as its system Bacillus subtilis. Put plainly: Antibacterial activity against Bacillus subtilis at 200 ug after 24 hrs by agar disc-diffusion method. As to conditions: read-out: IZ. In a few lines: as §1
For experiment [4], the system named is Curvularia lunata. The experiment in a line: Antifungal activity against Curvularia lunata at 100 ug after 48 hrs by agar disc-diffusion method. As to conditions: read-out: IZ. In a few lines:
as §2

Experiment [5] deals with Curvularia lunata. Put plainly: Antifungal activity against Curvularia lunata at 200 ug after 48 hrs by agar disc-diffusion method. As to conditions: read-out: IZ. In a few lines: as §2
For experiment [6], the system named is Escherichia coli. Put plainly: Antibacterial activity against Escherichia coli at 100 ug after 24 hrs by agar disc-diffusion method. As to conditions: read-out: IZ. In a few lines:
as §1

Experiment [7] concerns Escherichia coli. Put plainly: Antibacterial activity against Escherichia coli at 200 ug after 24 hrs by agar disc-diffusion method. As to conditions: read-out: IZ. In a few lines: as §1
For experiment [8], the system named is Aspergillus niger. The experiment in a line: Antifungal activity against Aspergillus niger at 200 ug after 48 hrs by agar disc-diffusion method. As to conditions: read-out: IZ. In a few lines:
as §2

For experiment [9], the system named is Fusarium solani. The experiment in a line: Antifungal activity against Fusarium solani at 100 ug after 48 hrs by agar disc-diffusion method. As to conditions: read-out: IZ. In a few lines:
as §2

Experiment [10] deals with Staphylococcus aureus. The experiment in a line: Antibacterial activity against Staphylococcus aureus at 200 ug after 24 hrs by agar disc-diffusion method. As to conditions: read-out: IZ. In a few lines:
as §1

In experiment [11] the test system is Klebsiella pneumoniae. The experiment in a line: Antibacterial activity against Klebsiella pneumoniae at 100 ug after 24 hrs by agar disc-diffusion method. As to conditions: read-out: IZ. In a few lines: as §1
Experiment [12] relates to Fusarium solani. Put plainly: Antifungal activity against Fusarium solani at 200 ug after 48 hrs by agar disc-diffusion method. As to conditions: read-out: IZ. In a few lines: as §2
Experiment [13] has as its system Klebsiella pneumoniae. Put plainly: Antibacterial activity against Klebsiella pneumoniae at 200 ug after 24 hrs by agar disc-diffusion method. As to conditions: read-out: IZ. In a few lines: as §1
Experiment [14] deals with Bacillus subtilis. Put plainly: Antibacterial activity against Bacillus subtilis at 100 ug after 24 hrs by agar disc-diffusion method. As to conditions: read-out: IZ. In a few lines:
as §1

Experiment [15] relates to Escherichia coli. Put plainly: Antibacterial activity against Escherichia coli after 24 hrs by microdilution susceptibility method. In a few lines: (§3)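 Microdilution susceptibility test on bacterial strains from NCIM, Pune. Microorganism suspensions were inoculated into wells containing the compound and incubated at 36 °C for 24 h. MIC was taken as the lowest concentration showing no turbidity, meaning complete inhibition of visible growth.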

Experiment [16] has as its system Bacillus subtilis. Put plainly: Antibacterial activity against Bacillus subtilis after 24 hrs by microdilution susceptibility method. In a few lines:
as §3

Experiment [17] has as its system Fusarium solani. Put plainly: Antifungal activity against Fusarium solani after 48 hrs by microdilution susceptibility method. In a few lines: (§4)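 Broth microdilution with fungi from NCIM, Pune. Fungal suspensions were added to wells containing the compound and incubated at 36 °C for 48 h. MIC was recorded as the lowest concentration with no turbidity, that is, no visible growth.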

For experiment [18], the system named is Aspergillus niger. Put plainly: Antifungal activity against Aspergillus niger after 48 hrs by microdilution susceptibility method. In a few lines:
as §4

The subject of experiment [19] is Staphylococcus aureus. Put plainly: Antibacterial activity against Staphylococcus aureus after 24 hrs by microdilution susceptibility method. In a few lines: as §3
The test system of experiment [20] is Curvularia lunata. Put plainly: Antifungal activity against Curvularia lunata after 48 hrs by microdilution susceptibility method. In a few lines: as §4
For experiment [21], the system named is Klebsiella pneumoniae. The experiment in a line: Antibacterial activity against Klebsiella pneumoniae after 24 hrs by microdilution susceptibility method. In a few lines: as §3

Structures are written as SMILES. ≈ marks a conversion by molar mass, not a printed value.

As to `Cc1ccc([C@H]2CNN=C2S(=O)(=O)Cc2nnc(S)o2)cc1`, the zone of inhibition at 100 µg/disc in [1] came out at 12 mm; in experiment [2] it was 17 mm; in experiment [4] it was 16 mm; in experiment [6] it was 12 mm; in experiment [9] it was 16 mm; in [11], 10 mm. Further, the zone of inhibition at 100 µg/disc in experiment [14] is 13 mm. Further, the zone of inhibition at 200 µg/disc is 16 mm in experiment [3]; 18 mm in experiment [5]; 14 mm in experiment [7]; 21 mm in experiment [8]; 15 mm in experiment [10]; 20 mm in experiment [12]. In addition, in experiment [13], the zone of inhibition at 200 µg/disc is 12 mm.
On to `Nn1c(S)nnc1CS(=O)(=O)C1=NNC[C@@H]1c1ccc(Cl)cc1`, for which the zone of inhibition at 100 µg/disc is 32 mm in [1]; 36 mm in experiment [2]; 39 mm in [4]; 23 mm in experiment [6]; 40 mm in experiment [9]; 26 mm in experiment [11]. Besides, in [14], the zone of inhibition at 100 µg/disc was 34 mm. The MIC in experiment [15] stood at 50 µg/mL (≈ 134 µM); in experiment [16], 12.5 µg/mL (≈ 33.5 µM); in experiment [17], 25 µg/mL (≈ 67 µM); in experiment [18], 25 µg/mL (≈ 67 µM); in [19] it was 12.5 µg/mL (≈ 33.5 µM); in experiment [20], 12.5 µg/mL (≈ 33.5 µM). In [21], this molecule came in with an MIC of 50 µg/mL (≈ 134 µM). For the same molecule, the zone of inhibition at 200 µg/disc in experiment [3] is 36 mm; in [5], 42 mm; in experiment [7] it was 25 mm; in experiment [8], 40 mm; in experiment [10] it was 35 mm; in [12] it was 43 mm. Moreover, in experiment [13], the zone of inhibition at 200 µg/disc came to 28 mm.
As to `CC(=O)N1CCN(c2ccc(OCC3COC(Cn4ccnc4)(c4ccc(Cl)cc4Cl)O3)cc2)CC1` (configuration not stated) [KETOCONAZOLE], the zone of inhibition at 100 µg/disc in experiment [2] turned out to be 36 mm; in experiment [4], 41 mm; in [9] it was 38 mm. Also, the MIC in [17] came to 12.5 µg/mL (≈ 23.5 µM); in experiment [18] it was 6.25 µg/mL (≈ 11.8 µM); in [20] it was 6.25 µg/mL (≈ 11.8 µM). The zone of inhibition at 200 µg/disc in [5] came to 44 mm; in experiment [8] it was 39 mm; in experiment [12], 42 mm.
`Cc1ccc([C@H]2CNN=C2S(=O)(=O)Cc2nnc(S)n2N)cc1`: the zone of inhibition at 100 µg/disc in experiment [1] worked out at 25 mm; in experiment [2], 35 mm; in experiment [4], 34 mm; in [6] it was 24 mm; in experiment [9], 32 mm; in [11], 22 mm. Besides, the zone of inhibition at 100 µg/disc in experiment [14] was 27 mm. In addition, the zone of inhibition at 200 µg/disc in experiment [3] is 29 mm; in experiment [5], 39 mm; in experiment [7], 26 mm; in experiment [8], 38 mm; in experiment [10], 28 mm; in experiment [12], 37 mm. In addition, the zone of inhibition at 200 µg/disc in experiment [13] came to 24 mm.
Take `O=S(=O)(Cc1nnc(S)o1)C1=NNC[C@@H]1c1ccccc1`: the zone of inhibition at 100 µg/disc was found to be 14 mm in experiment [1]; 16 mm in experiment [2]; 17 mm in [4]; 15 mm in experiment [6]; 17 mm in experiment [9]; 14 mm in [11]. The zone of inhibition at 100 µg/disc in experiment [14] was 13 mm. Moreover, the zone of inhibition at 200 µg/disc was found to be 15 mm in experiment [3]; 22 mm in [5]; 18 mm in experiment [7]; 21 mm in [8]; 16 mm in [10]; 19 mm in experiment [12]. Further, the zone of inhibition at 200 µg/disc in [13] was found to be 16 mm.
On to `Nn1c(S)nnc1CS(=O)(=O)C1=NNC[C@@H]1c1ccccc1`, for which the zone of inhibition at 100 µg/disc in experiment [1] is 28 mm; in experiment [2] it was 36 mm; in [4] it was 37 mm; in experiment [6], 22 mm; in [9], 39 mm; in experiment [11], 21 mm. Besides, in experiment [14], the zone of inhibition at 100 µg/disc is 31 mm. Besides, the MIC in experiment [15] was 50 µg/mL (≈ 148 µM); in [16], 25 µg/mL (≈ 73.9 µM); in experiment [17], 100 µg/mL (≈ 295 µM); in experiment [18] it was 100 µg/mL (≈ 295 µM); in experiment [19], 25 µg/mL (≈ 73.9 µM); in [20], 100 µg/mL (≈ 295 µM). Besides, in experiment [21], the minimal inhibitory concentration (MIC) came out at 100 µg/mL (≈ 295 µM). Also, the zone of inhibition at 200 µg/disc in experiment [3] was found to be 33 mm; in [5] it was 41 mm; in [7] it was 25 mm; in experiment [8], 39 mm; in experiment [10], 30 mm; in experiment [12], 44 mm. Also, the zone of inhibition at 200 µg/disc in [13] was found to be 24 mm.
Regarding `O=C(N[C@H](CO)[C@H](O)c1ccc([N+](=O)[O-])cc1)C(Cl)Cl` [CHLORAMPHENICOL], the zone of inhibition at 100 µg/disc was 35 mm in experiment [1], 40 mm in experiment [6], 42 mm in [11] and 38 mm in experiment [14]. In addition, the MIC in experiment [15] was found to be 6.25 µg/mL (≈ 19.3 µM); in experiment [16] it was 6.25 µg/mL (≈ 19.3 µM); in experiment [19], 6.25 µg/mL (≈ 19.3 µM); in experiment [21] it was 12.5 µg/mL (≈ 38.7 µM). The zone of inhibition at 200 µg/disc in experiment [3] amounted to 41 mm; in experiment [7], 44 mm; in [10], 39 mm; in experiment [13], 45 mm.
Regarding `O=S(=O)(Cc1nnc(S)o1)C1=NNC[C@@H]1c1ccc(Cl)cc1`, the zone of inhibition at 100 µg/disc is 13 mm in experiment [1]; 14 mm in experiment [2]; 16 mm in experiment [4]; 11 mm in [6]; 15 mm in [9]; 11 mm in [11]. In addition, the zone of inhibition at 100 µg/disc in [14] amounted to 15 mm. Further, the zone of inhibition at 200 µg/disc turned out to be 18 mm in [3]; 19 mm in [5]; 13 mm in experiment [7]; 18 mm in experiment [8]; 17 mm in experiment [10]; 18 mm in experiment [12]. Besides, in experiment [13], the zone of inhibition at 200 µg/disc was 14 mm.
As to `Cc1ccc([C@H]2CNN=C2S(=O)(=O)Cc2nnc(S)s2)cc1`, the zone of inhibition at 100 µg/disc in experiment [1] worked out at 14 mm; in experiment [2], 22 mm; in experiment [4], 20 mm; in experiment [6] it was 18 mm; in experiment [9] it was 24 mm; in experiment [11], 16 mm. Further, the zone of inhibition at 100 µg/disc in [14] was determined as 16 mm. The zone of inhibition at 200 µg/disc in experiment [3] is 19 mm; in experiment [5], 23 mm; in experiment [7] it was 21 mm; in [8], 24 mm; in experiment [10], 17 mm; in experiment [12], 26 mm. Also, the zone of inhibition at 200 µg/disc in [13] was found to be 19 mm.
For the molecule `O=S(=O)(Cc1nnc(S)s1)C1=NNC[C@@H]1c1ccccc1`, the zone of inhibition at 100 µg/disc in [1] is 18 mm; in [2], 25 mm; in [4], 26 mm; in experiment [6], 15 mm; in [9] it was 22 mm; in [11] it was 17 mm. Besides, the zone of inhibition at 100 µg/disc in experiment [14] came to 20 mm. Also, the zone of inhibition at 200 µg/disc in experiment [3] was 23 mm; in experiment [5] it was 29 mm; in experiment [7] it was 20 mm; in experiment [8] it was 28 mm; in experiment [10], 21 mm; in experiment [12], 24 mm. In experiment [13], the zone of inhibition at 200 µg/disc was 20 mm.

The record behind these values is ChEMBL document CHEMBL1156668, “Synthesis and antimicrobial activity of novel sulfone-linked bis heterocycles” (2008).
